Laboratory results as given in ChEMBL document CHEMBL1250492, “Development of isoniazid-NAD truncated adducts embedding a lipophilic fragment as potential bi-substrate InhA inhibitors and antimycobacterial agents” (Eur J Med Chem, 2010).
“And” between values parts separate entries of the source, which are not always exact repeats. Equal entries are not always repeated.

Key:
[1] = target: T1, Enoyl-[acyl-carrier-protein] reductase [NADH] (Mycobacterium tuberculosis) (UniProt P9WGR1); experiment: Inhibition of Mycobacterium tuberculosis InhA expressed in Escherichia coli at 100 uM after 5 mins
T1 sequence (whole entry): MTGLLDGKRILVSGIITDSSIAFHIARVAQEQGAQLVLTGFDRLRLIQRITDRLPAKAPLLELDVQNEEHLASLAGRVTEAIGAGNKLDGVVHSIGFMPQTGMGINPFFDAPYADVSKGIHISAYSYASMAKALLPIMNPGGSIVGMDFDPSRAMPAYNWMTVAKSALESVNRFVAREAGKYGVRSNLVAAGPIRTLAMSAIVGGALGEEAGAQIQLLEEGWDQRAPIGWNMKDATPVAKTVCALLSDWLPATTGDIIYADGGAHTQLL
Method in brief: (§1)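 Recombinant M. tuberculosis InhA, E. coli-expressed and purified, at 70 nM. Pre-incubated with compound for 5 min or 2 h in 30 mM PIPES, 150 mM NaCl, pH 6.8, 25 °C, with 0.5% final DMSO. The reaction was started with trans-2-decenoyl-CoA plus NADH and followed by NADH oxidation at 340 nm, 25 °C. Initial rates were compared with a ligand-free control, giving % inhibition. Run in triplicate.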

[2] = system: Mycolicibacterium smegmatis; experiment: Antimycobacterial activity against Mycobacterium smegmatis after 24 hrs by MTT assay; assay type: functional, organism-based
Method in brief: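 MTT (1 mg/ml solution) was then added for a further 24 h, followed by DMF:20% SDS (1:2) solubilization and A570 reading. MIC is the lowest concentration blocking visible growth, and IC50 was fitted by non-linear regression. DMSO stocks were at 100× the top concentration. Isoniazid served as positive control.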

[3] = system: Mycobacterium tuberculosis; experiment: Antimycobacterial activity against Mycobacterium tuberculosis after 24 hrs by MTT assay; assay type: functional, organism-based
Method in brief: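 MTT was then added for a further 24 h, followed by DMF:20% SDS (1:2) solubilisation and A570 read-out. MIC was the lowest concentration stopping visible growth versus untreated bacilli. IC50 came from non-linear regression. DMSO stocks were at 100× the top concentration.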

[4] = target: T1, Enoyl-[acyl-carrier-protein] reductase [NADH] (Mycobacterium tuberculosis); experiment: Inhibition of Mycobacterium tuberculosis InhA expressed in Escherichia coli at 20 uM after 5 mins; method in brief: as §1
[5] = target: T1, Enoyl-[acyl-carrier-protein] reductase [NADH] (Mycobacterium tuberculosis); experiment: Inhibition of Mycobacterium tuberculosis InhA expressed in Escherichia coli at 10 uM after 5 mins; method in brief: as §1
[6] = target: T1, Enoyl-[acyl-carrier-protein] reductase [NADH] (Mycobacterium tuberculosis); experiment: Inhibition of Mycobacterium tuberculosis InhA expressed in Escherichia coli at 20 uM after 2 hrs; method in brief: as §1
[7] = target: T1, Enoyl-[acyl-carrier-protein] reductase [NADH] (Mycobacterium tuberculosis); experiment: Inhibition of Mycobacterium tuberculosis InhA expressed in Escherichia coli at 1 uM after 5 mins
[8] = target: T1, Enoyl-[acyl-carrier-protein] reductase [NADH] (Mycobacterium tuberculosis); experiment: Inhibition of Mycobacterium tuberculosis InhA expressed in Escherichia coli at 10 uM after 2 hrs; method in brief: as §1
[9] = target: T1, Enoyl-[acyl-carrier-protein] reductase [NADH] (Mycobacterium tuberculosis); experiment: Inhibition of Mycobacterium tuberculosis InhA expressed in Escherichia coli at 1 uM after 2 hrs
[10] = target: T1, Enoyl-[acyl-carrier-protein] reductase [NADH] (Mycobacterium tuberculosis); experiment: Inhibition of Mycobacterium tuberculosis InhA expressed in Escherichia coli at 100 uM after 2 hrs; method in brief: as §1
[11] = Mycolicibacterium smegmatis, 24 h

**Q.** How did the inhibition [1] turn out when CCCCCCCCc1cccc(C2(O)NC(=O)c3cnccc32)c1 (centres undefined) was run?
**A.** 9%

**Q.** What about the IC50 [2] of the same compound?
**A.** 4.5 µM and 19.5 µM

**Q.** What about the IC50 [3] of the same compound?
**A.** 19.5 µM

**Q.** Which results are given for CCCCCCCCCCCCc1cccc(C2(O)NC(=O)c3c[n+](CC(=O)OCC)ccc32)c1 (centres undefined)?
**A.** inhibition [1]: 91%; inhibition [4]: 40%; inhibition [5]: 19%; inhibition [6]: 28%; IC50 [2]: 3.2 µM and 9.8 µM; IC50 [3]: 39 µM

**Q.** How did the inhibition [1] turn out when CCCCCCCCCCCCOc1cccc(C(=O)C2C=CN(CC(=O)OCCCO)C=C2C(N)=O)c1 (centres undefined) was run?
**A.** 3%

**Q.** How did the inhibition [1] turn out when CCCCCCCCCCCCOc1cccc(C(=O)C2C=CN(CC(=O)OCC)C=C2C(N)=O)c1 (centres undefined) was run?
**A.** 6%

**Q.** How did the inhibition [1] turn out when CCCCCCCCCCCCOc1cccc(C2(O)NC(=O)c3c[n+](CC(=O)OCC)ccc32)c1 (centres undefined) was run?
**A.** 35%

**Q.** How did the inhibition [1] turn out when CCCCCCCCCCCCc1cccc(C2(O)NC(=O)c3cnccc32)c1 (centres undefined) was run?
**A.** 4%

**Q.** What about the IC50 [2] of the same compound?
**A.** 78 µM

**Q.** And the IC50 [2, 11]?
**A.** 47 µM

**Q.** What about the IC50 [3] of the same compound?
**A.** 9.8 µM

**Q.** For NC(=O)C1=CN([C@@H]2O[C@H](COP(=O)(O)OP(=O)(O)OC[C@H]3O[C@@H](n4cnc5c(N)ncnc54)[C@H](O)[C@@H]3O)[C@@H](O)[C@H]2O)C=C[C@@H]1C(=O)c1ccncc1, which inhibition [5] is on record?
**A.** 92%

**Q.** And the inhibition [7]?
**A.** 67%

**Q.** And the inhibition [8]?
**A.** 97%

**Q.** And the inhibition [9]?
**A.** 87%

**Q.** How did the inhibition [1] turn out when C=CCOc1cccc(C2(O)NC(=O)c3cnccc32)c1 (centres undefined) was run?
**A.** 23%

**Q.** And the IC50 [2, 11]?
**A.** 1300 µM

**Q.** For O=C1NC(O)(c2cccc(O)c2)c2ccncc21 (centres undefined), which inhibition [1] is on record?
**A.** 17%

**Q.** And the IC50 [2, 11]?
**A.** 300 µM

**Q.** How did the inhibition [1] turn out when CCCCCCCCCc1ccc(-c2cccc(C3(O)NC(=O)c4cnccc43)c2)cc1 (centres undefined) was run?
**A.** 17%

**Q.** What about the IC50 [2, 11] of the same compound?
**A.** 1800 µM

**Q.** Which results are given for NNC(=O)c1ccncc1 [ISONIAZID]?
**A.** IC50 [2]: 7.8 µM and 39 µM; IC50 [3]: < 0.3 µM

**Q.** Which results are given for O=C1NC(O)(c2cccc(Br)c2)c2ccncc21 (centres undefined)?
**A.** inhibition [1]: 20%; IC50 [2, 11]: > 5000 µM

**Q.** With CCCCCCCCCCCCOc1cccc(C2(O)NC(=O)c3c[n+](CC(=O)OCCCO)ccc32)c1 (centres undefined) as the compound, how does the inhibition [1] read?
**A.** 30%

**Q.** What does the source list for CCCCCCCCCCCCc1cccc(C(=O)C2C=CN(CC(=O)OCC)C=C2C(N)=O)c1 (centres undefined)?
**A.** inhibition [5]: 25%; IC50 [2]: 9.8 µM; IC50 [2, 11]: 5.3 µM; IC50 [3]: 9.8 µM

**Q.** For CCCCCCCCCCCCOc1cccc(C2(O)NC(=O)c3cnccc32)c1 (centres undefined), which inhibition [1] is on record?
**A.** 41%

**Q.** And the inhibition [10]?
**A.** 80%

**Q.** And the IC50 [2]?
**A.** 68 µM and 156 µM

**Q.** And the IC50 [3]?
**A.** 156 µM
